pIC50: −log10 of the molar value.
Legend:
[1] = system: Middle East respiratory syndrome-related coronavirus; assay: Antiviral activity against Middle East respiratory syndrome coronavirus MERS-CoV/KOR/KNIH/002_05_2015 infected in African green monkey Vero cells assessed as reduction in virus induced cytopathic effect after 24 hrs by immunofluorescence assay; assay type: functional, organism-based; details: MERS-CoV/KOR/KNIH/002_05_2015, Vero
Vero = assay: Cytotoxicity against African green monkey Vero cells infected with Middle East respiratory syndrome coronavirus MERS-CoV/KOR/KNIH/002_05_2015 assessed as reduction in cell viability; assay type: cell-based; details: chlorocebus sabaeus
[2] = Metabolic stability in human microsomes assessed as parent compound remaining incubated for 30 mins; assay type: ADME, Microsome; details: read-out: Stabilty
Method in brief: (§1)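 Mouse or human liver microsomes were incubated with the compound for 30 min. The read-out is the percentage of original compound remaining.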

in vivo = details: rat, po, 5 mg/kg
[3] = biological target: Voltage-gated inwardly rectifying potassium channel KCNH2 (Homo sapiens, UniProt Q12809); assay: Modulation of human ERG
Sequence of Voltage-gated inwardly rectifying potassium channel KCNH2 (Q12809 whole entry): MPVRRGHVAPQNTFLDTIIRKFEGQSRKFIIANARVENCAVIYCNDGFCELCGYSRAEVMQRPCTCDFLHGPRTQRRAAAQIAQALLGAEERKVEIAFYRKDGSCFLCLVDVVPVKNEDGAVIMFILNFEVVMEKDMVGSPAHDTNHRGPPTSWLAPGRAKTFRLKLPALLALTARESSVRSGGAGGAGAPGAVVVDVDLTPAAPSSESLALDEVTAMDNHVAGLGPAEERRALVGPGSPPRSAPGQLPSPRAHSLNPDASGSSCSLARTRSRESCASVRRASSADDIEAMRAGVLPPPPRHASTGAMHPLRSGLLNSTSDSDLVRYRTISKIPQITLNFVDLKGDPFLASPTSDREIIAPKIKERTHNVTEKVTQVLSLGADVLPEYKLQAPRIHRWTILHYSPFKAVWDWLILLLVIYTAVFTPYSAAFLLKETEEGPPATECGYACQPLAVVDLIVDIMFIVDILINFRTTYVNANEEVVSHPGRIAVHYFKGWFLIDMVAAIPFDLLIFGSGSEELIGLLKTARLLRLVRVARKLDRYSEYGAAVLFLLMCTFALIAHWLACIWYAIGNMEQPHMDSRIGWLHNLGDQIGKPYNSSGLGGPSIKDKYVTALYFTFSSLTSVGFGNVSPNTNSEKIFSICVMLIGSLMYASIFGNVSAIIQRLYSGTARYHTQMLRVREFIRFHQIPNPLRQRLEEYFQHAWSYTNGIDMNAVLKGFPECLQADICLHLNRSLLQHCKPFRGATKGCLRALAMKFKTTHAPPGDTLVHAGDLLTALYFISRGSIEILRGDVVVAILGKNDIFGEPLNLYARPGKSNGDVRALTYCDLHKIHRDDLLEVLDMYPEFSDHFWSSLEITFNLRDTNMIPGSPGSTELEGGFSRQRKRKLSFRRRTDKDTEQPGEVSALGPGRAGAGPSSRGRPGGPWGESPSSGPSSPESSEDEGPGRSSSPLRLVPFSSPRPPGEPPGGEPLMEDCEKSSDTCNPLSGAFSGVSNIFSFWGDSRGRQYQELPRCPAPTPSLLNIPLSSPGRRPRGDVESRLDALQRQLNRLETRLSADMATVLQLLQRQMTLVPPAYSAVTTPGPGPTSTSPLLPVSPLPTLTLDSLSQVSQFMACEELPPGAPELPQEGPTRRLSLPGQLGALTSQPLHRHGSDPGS

[4] = Metabolic stability in mouse microsomes assessed as parent compound remaining incubated for 30 mins; assay type: ADME, Microsome; details: read-out: Stabilty; method in brief: as §1
[5] = Oral bioavailability in rat at 5 mg/kg; assay type: ADME, organism-based; details: in vivo
Method in brief: (§2)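 Rats were dosed intravenously at 2 mg/kg or orally at 5 mg/kg. Each parameter is the mean of experiments in three rats.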

[6] = AUC in rat at 5 mg/kg, po; assay type: ADME, organism-based; design: dose 5 mg/kg; details: in vivo
Method in brief: (§3)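 Rat pharmacokinetic study with separate intravenous (2 mg/kg) and oral (5 mg/kg) dosing arms; reported parameters are means from three rats per experiment.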

[7] = Cytotoxicity against CHO-K1 cells; assay type: cell-based, Cricetulus griseus; details: chinese hamster
Method in brief: (§4)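 Cytotoxicity values are given in µM, each against a named cell line: Vero (African green monkey kidney), HFL-1 (human embryonic lung), L929 (NCTC clone 929 mouse fibroblast), NIH 3T3 (mouse embryonic fibroblast) and CHO-K1 (Chinese hamster ovary).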

[8] = AUC in rat at 2 mg/kg, iv; assay type: ADME, organism-based; design: dose 2 mg/kg; details: in vivo; method in brief: as §3
[9] = Cytotoxicity against mouse NIH/3T3 cells; assay type: cell-based, NIH3T3; method in brief: as §4
[10] = Cytotoxicity against human HFL-1 cells; assay type: cell-based, HFL1; method in brief: as §4
[11] = Clearance in rat at 2 mg/kg, iv; assay type: ADME, organism-based; details: in vivo; method in brief: as §2
[12] = Volume of distribution at steady state in rat at 2 mg/kg, iv; assay type: ADME, organism-based; details: in vivo, read-out: Vdss; method in brief: as §2
[13] = Half life in rat at 5 mg/kg, po; assay type: ADME, organism-based; details: in vivo; method in brief: as §2
[14] = Cmax in rat at 5 mg/kg, po; assay type: ADME, organism-based; design: route oral, dose 5 mg/kg; details: in vivo; method in brief: as §2
[15] = Cytotoxicity against mouse L929 cells; assay type: cell-based; method in brief: as §4
[16] = Half life in rat at 2 mg/kg, iv; assay type: ADME, organism-based; details: in vivo; method in brief: as §2
[17] = Cytotoxicity against African green monkey Vero cells; assay type: cell-based; details: chlorocebus sabaeus; method in brief: as §4

| SMILES | pIC50 [1] | CC50 (Vero) | other results |
| --- | --- | --- | --- |
| COc1cccc(CNc2ccc3ncnc(Nc4ccc(F)c(Cl)c4)c3c2)c1 | 5.25 | > 25 µM | – |
| O=[N+]([O-])c1ccc(CNc2ccc3ncnc(Nc4ccc(F)c(Cl)c4)c3c2)cc1 | 5.57 | > 25 µM | – |
| CC(=O)Nc1ccc2ncnc(Nc3ccc(F)c(Cl)c3)c2c1 | < 4.60 | – | – |
| Fc1ccc(CNc2ccc3ncnc(Nc4ccc(F)c(Cl)c4)c3c2)cc1 | 5.34 | 14.4 µM | – |
| O=[N+]([O-])c1cccc(CNc2ccc3ncnc(Nc4ccc(C(F)(F)F)cc4)c3c2)c1 | 5.43 | > 25 µM | – |
| Oc1ccccc1CNc1ccc2ncnc(Nc3ccc(F)c(Cl)c3)c2c1 | 5.44 | – | – |
| N#Cc1ccc(CNc2ccc3ncnc(Nc4ccc(C(F)(F)F)cc4)c3c2)cc1 | 5.39 | > 25 µM | – |
| COc1cccc(CNc2ccc3ncnc(Nc4ccc(Br)cc4)c3c2)c1 | 5.13 | > 25 µM | – |
| O=[N+]([O-])c1ccccc1CNc1ccc2ncnc(Nc3ccc(F)c(Cl)c3)c2c1 | 5.48 | > 25 µM | – |
| Fc1ccc(CNc2ccc3ncnc(Nc4ccc(F)c(Cl)c4)c3c2)cc1F | 5.34 | 23 µM | – |
| COc1cc2ncnc(Nc3ccc(F)c(Cl)c3)c2cc1NCc1cccc(C#N)c1 | 5.24 | 13.2 µM | – |
| N#Cc1ccccc1CNc1ccc2ncnc(Nc3ccc(F)c(Cl)c3)c2c1 | < 4.60 | > 25 µM | – |
| O=[N+]([O-])c1cccc(CNc2ccc3ncnc(Nc4ccc(F)c(Cl)c4)c3c2)c1 | 5.21 | > 25 µM | – |
| NC(=O)c1cccc(CNc2ccc3ncnc(Nc4ccc(F)c(Cl)c4)c3c2)c1 | < 4.60 | – | – |
| COc1cccc(CNc2ccc3ncnc(Nc4ccc(F)cc4)c3c2)c1 | 4.64 | > 25 µM | – |
| N#Cc1cccc(CNc2ccc3ncnc(Nc4ccc(C(F)(F)F)cc4)c3c2)c1 | 5.44 | > 25 µM | – |

| SMILES | pIC50 [1] | CC50 (Vero) | other results |
| --- | --- | --- | --- |
| N#Cc1ccc(CNc2ccc3ncnc(Nc4ccc(F)c(Cl)c4)c3c2)cc1 | 5.32 | > 25 µM | – |
| COc1cccc(CNc2ccc3ncnc(Nc4cccc(Cl)c4)c3c2)c1 | < 4.60 | 23 µM | – |
| COc1cccc(CNc2ccc3ncnc(Nc4cccc(C(C)=O)c4)c3c2)c1 | < 4.60 | – | – |
| CCCCN(CCCC)c1ccc2ncnc(Nc3ccc(F)c(Cl)c3)c2c1 | < 4.60 | – | – |
| COc1cccc(CNc2ccc3ncnc(Nc4ccc(C#N)cc4)c3c2)c1 | < 4.60 | > 25 µM | – |
| O=[N+]([O-])c1ccc(CNc2ccc3ncnc(Nc4ccc(C(F)(F)F)cc4)c3c2)cc1 | 5.48 | > 25 µM | – |
| N#Cc1cccc(/C=C/C(=O)Nc2ccc3ncnc(Nc4ccc(F)c(Cl)c4)c3c2)c1 | < 4.60 | – | – |
| Fc1ccc(Nc2ncnc3ccc(NCc4cccc(C(F)(F)F)c4)cc23)cc1Cl | 5.64 | 9.2 µM | – |
| COc1ccccc1CNc1ccc2ncnc(Nc3ccc(F)c(Cl)c3)c2c1 | 5.42 | > 25 µM | – |
| N#Cc1cccc(C(=O)Nc2ccc3ncnc(Nc4ccc(F)c(Cl)c4)c3c2)c1 | < 4.60 | – | – |
| N#Cc1cccc(CNc2ccc3ncnc(Nc4ccc(F)c(Cl)c4)c3c2)c1 | 6.80 | – | remaining at 0.5 h [2]: 56.4%; Tmax (in vivo): 2 h; Activity [3]: > 50 µM; remaining at 0.5 h [4]: 60.7%; bioavailability [5]: 21%; AUC [6]: 570 ng·h/mL; CC50 [7]: > 100 µM; AUC [8]: 1110 ng·h/mL; CC50 [9]: > 100 µM; CC50 [10]: > 100 µM; clearance [11]: 28.8 mL/min/kg; Vd [12]: 6.3 L/kg; half-life [13]: 5.5 h; Cmax [14]: 0.2 µg/h; CC50 [15]: > 100 µM; half-life [16]: 5.9 h; CC50 [17]: > 100 µM |
| COc1cccc(CNc2ccc3ncnc(Nc4ccc(C(F)(F)F)cc4)c3c2)c1 | 5.74 | > 25 µM | – |
| N#Cc1cccc(CNc2cc3c(Nc4ccc(F)c(Cl)c4)ncnc3cc2O)c1 | < 4.60 | > 25 µM | – |
| Fc1ccc(Nc2ncnc3ccc(NC4CCCCC4)cc23)cc1Cl | 4.82 | > 25 µM | – |
| N#Cc1ccccc1CNc1ccc2ncnc(Nc3ccc(C(F)(F)F)cc3)c2c1 | < 4.60 | > 25 µM | – |
